Values joined by “and” are separate entries in the source; they are usually repeats but may differ in a detail not shown here. Identical values can stand only once. Counter-ions that a name gives are not always drawn.
Assays:
Assay in all cases: Radioligand binding
hA2AAR = hA2AAR (Homo sapiens, UniProt P29274); settings: selectivity ratio of Ki values
hA3AR = molecular target: T1, hA3AR (Homo sapiens, UniProt P0DMS8); settings: selectivity ratio of Ki values
T1 sequence (P0DMS8 1-318): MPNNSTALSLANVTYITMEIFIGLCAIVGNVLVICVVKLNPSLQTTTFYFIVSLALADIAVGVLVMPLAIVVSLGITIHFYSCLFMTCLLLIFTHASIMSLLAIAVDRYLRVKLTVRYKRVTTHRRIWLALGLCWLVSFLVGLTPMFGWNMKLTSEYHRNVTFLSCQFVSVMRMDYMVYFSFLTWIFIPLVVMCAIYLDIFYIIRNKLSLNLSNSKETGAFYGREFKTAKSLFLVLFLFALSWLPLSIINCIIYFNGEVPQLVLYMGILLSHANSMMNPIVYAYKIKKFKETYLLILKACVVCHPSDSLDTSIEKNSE
Procedure, shortened: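 Displacement of [125I]AB-MECA binding on membranes from CHO cells expressing recombinant hA3AR. […] ADA (3 units/mL) was present during membrane preparation, a 30 min 30 °C preincubation and radioligand incubation. DMSO was ≤2% final. At least six competitor concentrations spanning 3 log units were used. Incubations ended by GF/B filtration and three rinses.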

hA1AR = molecular target: T2, hA1AR (Homo sapiens, UniProt P30542); settings: read-out: hA1 % of inhibition
T2 sequence (P30542 1-326): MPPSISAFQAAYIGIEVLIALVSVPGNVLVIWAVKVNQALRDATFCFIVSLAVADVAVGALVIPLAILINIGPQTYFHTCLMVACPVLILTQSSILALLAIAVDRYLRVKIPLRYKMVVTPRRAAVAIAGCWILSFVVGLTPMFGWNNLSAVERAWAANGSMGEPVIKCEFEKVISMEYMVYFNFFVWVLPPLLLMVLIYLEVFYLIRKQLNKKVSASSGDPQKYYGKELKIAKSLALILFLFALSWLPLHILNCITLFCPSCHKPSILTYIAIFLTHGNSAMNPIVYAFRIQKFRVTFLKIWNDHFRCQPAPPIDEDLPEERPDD
Procedure, shortened: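 Membranes came from CHO cells expressing recombinant hA1AR, labelled with [3H]R-PIA. ADA (3 units/mL) was present during membrane preparation, a 30 min 30 °C preincubation and radioligand incubation. Test compound was dissolved in DMSO and diluted in buffer, DMSO ≤2% final. Incubations ended by GF/B filtration and three buffer rinses. The read-out is % inhibition of specific binding at a single concentration.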

Chain of hA2AAR (P29274 whole entry): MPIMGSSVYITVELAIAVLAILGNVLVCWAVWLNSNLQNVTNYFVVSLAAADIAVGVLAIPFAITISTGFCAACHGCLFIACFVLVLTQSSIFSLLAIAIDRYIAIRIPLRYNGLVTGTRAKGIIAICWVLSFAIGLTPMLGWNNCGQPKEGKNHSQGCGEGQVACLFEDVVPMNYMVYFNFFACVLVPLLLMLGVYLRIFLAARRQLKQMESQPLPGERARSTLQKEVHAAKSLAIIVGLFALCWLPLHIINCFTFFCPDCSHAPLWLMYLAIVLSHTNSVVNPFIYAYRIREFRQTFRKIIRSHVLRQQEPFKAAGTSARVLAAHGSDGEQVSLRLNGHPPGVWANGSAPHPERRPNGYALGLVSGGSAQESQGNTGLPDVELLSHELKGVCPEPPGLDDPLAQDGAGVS

hA1/hA2A (hA2AAR) | hA1/hA3 (hA3AR) | hA2A/hA3 (hA3AR) | inhibition at 10 µM (hA1AR) [%] | SMILES
>10 | – | – | – | Cn1cc2c(nc(NC(=O)Nc3ccc(CC(=O)O)cc3)n3nc(-c4ccco4)nc23)n1 [Compound 3, 2-(4-(3-(2-(furan-2-yl)-8-methyl-8H-pyrazolo [4,3-e] [1,2,4]triazolo[1,5-c]pyrimidin-5-yl)ureido)phenyl)acetic acid]
>66 | >3636 | 54.5 | – | Cn1cc2c(nc(NC(=O)Nc3ccc(CC(=O)NCCCNC(=O)OC(C)(C)C)cc3)n3nc(-c4ccco4)nc23)n1 [Compound 4, tert-Butyl (3-(2-(4-(3-(2-(furan-2-yl)-8-methyl-8H-pyrazolo [4,3-e][1,2,4]triazolo[1,5-c]pyrimidin-5-yl)ureido)phenyl)acetamido)propyl)carbamate]
>33 | >2890 | 88 | – | Cn1cc2c(nc(NC(=O)Nc3ccc(CC(=O)NCCCCNC(=O)OC(C)(C)C)cc3)n3nc(-c4ccco4)nc23)n1 [Compound 5, tert-Butyl (4-(2-(4-(3-(2-(furan-2-yl)-8-methyl-8H-pyrazolo [4,3-e][1,2,4]triazolo[1,5-c]pyrimidin-5-yl)ureido)phenyl)acetamido)butyl)carbamate]
>26.5 | >2237 | 84.1 | – | Cn1cc2c(nc(NC(=O)Nc3ccc(CC(=O)NCCCCCNC(=O)OC(C)(C)C)cc3)n3nc(-c4ccco4)nc23)n1 [Compound 6, tert-Butyl (5-(2-(4-(3-(2-(furan-2-yl)-8-methyl-8H-pyrazolo [4,3-e][1,2,4]triazolo[1,5-c]pyrimidin-5-yl)ureido)phenyl)acetamido)pentyl)carbamate]
>22 | >133.6 | 6.1 | – | Cn1cc2c(nc(NC(=O)Nc3ccc(CC(=O)NCCOCCOCCNC(=O)OC(C)(C)C)cc3)n3nc(-c4ccco4)nc23)n1 [Compound 7, tert-Butyl (2-(2-(2-(2-(4-(3-(2-(furan-2-yl)-8-methyl-8H-pyrazolo[4,3-e][1,2,4]triazolo[1,5-c]pyrimidin-5-yl)ureido)phenyl)acetamido)ethoxy)ethoxy)ethyl)carbamate]
>30.5 | >121.3 | 3.9 | – | Cn1cc2c(nc(NC(=O)Nc3ccc(CC(=O)NCCCOCCOCCOCCCNC(=O)OC(C)(C)C)cc3)n3nc(-c4ccco4)nc23)n1 [Compound 8, tert-Butyl (1-(4-(3-(2-(furan-2-yl)-8-methyl-8H-pyrazolo [4,3-e][1,2,4]triazolo[1,5-c]pyrimidin-5-yl)ureido)phenyl)-2-oxo-7,10,13-trioxa-3-azahexadecan-16-yl)carbamate]
>57 | >1240 | 21.7 | – | Cn1cc2c(nc(NC(=O)Nc3ccc(CC(=O)NCCCN)cc3)n3nc(-c4ccco4)nc23)n1 [Compound 9, N-(3-aminopropyl)-2-(4-(3-(2-(furan-2-yl)-8-methyl-8H-pyrazolo[4,3-e][1,2,4]triazolo[1,5-c]pyrimidin-5-yl)ureido)phenyl) acetamide trifluoroacetate salt]
>58 | >1666 | 28.6 | – | Cn1cc2c(nc(NC(=O)Nc3ccc(CC(=O)NCCCCN)cc3)n3nc(-c4ccco4)nc23)n1 [Compound 10, N-(4-aminobutyl)-2-(4-(3-(2-(furan-2-yl)-8-methyl-8H-pyrazolo[4,3-e][1,2,4]triazolo[1,5-c]pyrimidin-5-yl)ureido)phenyl) acetamide trifluoroacetate salt]
>49 | >3759 | 76.3 | – | Cn1cc2c(nc(NC(=O)Nc3ccc(CC(=O)NCCCCCN)cc3)n3nc(-c4ccco4)nc23)n1 [Compound 11, N-(5-aminopentyl)-2-(4-(3-(2-(furan-2-yl)-8-methyl-8H-pyrazolo[4,3-e][1,2,4]triazolo[1,5-c]pyrimidin-5-yl)ureido)phenyl) acetamide trifluoroacetate salt]
>37.4 | >520 | 14 | – | Cn1cc2c(nc(NC(=O)Nc3ccc(CC(=O)NCCOCCOCCN)cc3)n3nc(-c4ccco4)nc23)n1.O=C(O)C(F)(F)F [Compound 12, 2-(2-(2-(2-(4-(3-(2-(furan-2-yl)-8-methyl-8H-pyrazolo[4,3-e][1,2,4]triazolo[1,5-c]pyrimidin-5-yl)ureido)phenyl)acetamido)ethoxy)ethoxy)ethanamine trifluoroacetate salt]
>30 | >970 | 30.3 | – | Cn1cc2c(nc(NC(=O)Nc3ccc(CC(=O)NCCCOCCOCCOCCCN)cc3)n3nc(-c4ccco4)nc23)n1.O=C(O)C(F)(F)F [Compound 13, N-(3-(2-(2-(3-aminopropoxy)ethoxy)ethoxy)propyl)-2-(4-(3-(2-(furan-2-yl)-8-methyl-8H-pyrazolo[4,3-e][1,2,4]triazolo[1,5-c]pyrimidin-5-yl)ureido)phenyl)acetamide trifluoroacetate salt]
>96 | >96 | 1 | 27 | Cn1cc2c(nc(NC(=O)Nc3ccc(CC(=O)NCCCNC(=S)Nc4ccc(-c5c6ccc(=O)cc-6oc6cc(O)ccc56)c(C(=O)O)c4)cc3)n3nc(-c4ccco4)nc23)n1 [Compound 14, 5-(3-(3-(2-(4-(3-(2-(furan-2-yl)-8-methyl-8H-pyrazolo[4,3-e][1,2,4]triazolo[1,5-c]pyrimidin-5-yl)ureido)phenyl)acetamido)propyl)thioureido)-2-(6-hydroxy-3-oxo-3H-xanthen-9-yl)benzoate]
>129 | – | 0.82 | 28 | Cn1cc2c(nc(NC(=O)Nc3ccc(CC(=O)NCCCCNC(=S)Nc4ccc(-c5c6ccc(=O)cc-6oc6cc(O)ccc56)c(C(=O)O)c4)cc3)n3nc(-c4ccco4)nc23)n1 [Compound 15, 5-(3-(4-(2-(4-(3-(2-(furan-2-yl)-8-methyl-8H-pyrazolo[4,3-e][1,2,4]triazolo[1,5-c]pyrimidin-5-yl)ureido)phenyl)acetamido)butyl)thioureido)-2-(6-hydroxy-3-oxo-3H-xanthen-9-yl)benzoate]
– | >909 | 16.5 | 55 | C#CCCC(=O)Nc1nc2nn(C)cc2c2nc(-c3ccco3)nn12 [Compound 19, N-(2-(furan-2-yl)-8-methyl-8H-pyrazolo[4,3-e][1,2,4]triazolo[1,5-c]pyrimidin-5-yl)pent-4-ynamide]
– | – | 48.4 | – | C#CCCCC(=O)Nc1nc2nn(C)cc2c2nc(-c3ccco3)nn12 [Compound 20, N-(2-(furan-2-yl)-8-methyl-8H-pyrazolo[4,3-e][1,2,4]triazolo[1,5-c]pyrimidin-5-yl)hex-5-ynamide]
5.9 | 122 and 122.7 | 20.7 | – | C#CCCCCC(=O)Nc1nc2nn(C)cc2c2nc(-c3ccco3)nn12 [Compound 21, N-(2-(furan-2-yl)-8-methyl-8H-pyrazolo[4,3-e][1,2,4]triazolo[1,5-c]pyrimidin-5-yl)hept-6-ynamide]
>20.7 | >781 | 37.6 | – | C#CCCCCCC(=O)Nc1nc2nn(C)cc2c2nc(-c3ccco3)nn12 [Compound 22, N-(2-(furan-2-yl)-8-methyl-8H-pyrazolo[4,3-e][1,2,4]triazolo[1,5-c]pyrimidin-5-yl)oct-7-ynamide]
